# Measured values gathered from unrelated publications.
# Each line is one published result; the experiments were not run side by side.
Compound,organism,test,system,setting,quantity,result
O=C1NC(=S)N/C1=C\c1ccc(-c2ccc(N(c3ccccc3)c3ccccc3)cc2)cc1,Bacillus cereus,"microbial growth, broth dilution",ATCC10876,,MIC,> 1000 µg/mL
CC1(C)S[C@@H]2[C@H](NC(=O)[C@H](N)c3ccccc3)C(=O)N2[C@H]1C(=O)O,Salmonella enterica,"microbial growth, agar dilution",ENTERITIDIS,26.93 µM,inhibition,100%
CS(=O)(=O)c1ccc([C@@H](O)[C@@H](CF)NC(=O)C(Cl)Cl)cc1,Salmonella enterica,microbial growth,ENTERITIDIS,"20 h, pH 7",MIC,4 µg/mL
COc1cc(-c2cc(=O)c3c(O)cc(O)cc3o2)ccc1O,Helicobacter pylori,"microbial growth, broth dilution",,62.5 µg/mL,inhibition,100%
[H]/N=C(/N)N[C@H]1[C@H](O)[C@@H](O)[C@H](O[C@@H]2O[C@@H](C)[C@](O)(C=O)[C@H]2O[C@@H]2O[C@@H](CO)[C@H](O)[C@@H](O)[C@@H]2NC)[C@@H](N/C(N)=N\[H])[C@@H]1O,Salmonella enterica,microbial growth,,"20 h, pH 7.2",MIC,8 µg/mL
O=C(N/N=C/c1ccc([N+](=O)[O-])o1)c1ccc(O)cc1,Salmonella enterica,microbial growth,ATCC13311 TYPHIMURIUM,,MIC90,0.98 µg/mL
COC(=O)c1ccc(O)cc1,Helicobacter pylori,"microbial growth, broth dilution",,15.63 µg/mL,inhibition,100%
Cc1cc(NS(=O)(=O)c2ccc(N)cc2)no1,Salmonella enterica,microbial growth,"F98, TYPHIMURIUM","20 h, pH 7.2",MIC,64 µg/mL
CC[C@H]1OC(=O)[C@H](C)[C@@H](O[C@H]2C[C@@](C)(OC)[C@@H](O)[C@H](C)O2)[C@H](C)[C@@H](O[C@@H]2O[C@H](C)C[C@H](N(C)C)[C@H]2O)[C@](C)(OC)C[C@@H](C)C(=O)[C@H](C)[C@@H](O)[C@]1(C)O,Helicobacter pylori,"microbial growth, broth dilution",,62.5 µg/mL,inhibition,100%
O=C(O)c1cn(C2CC2)c2cc(N3CCNCC3)c(F)cc2c1=O,Salmonella enterica,microbial growth,ENTERITIDIS,"20 h, pH 7",MIC,0.0156 µg/mL
O=C(N[C@H](CO)[C@H](O)c1ccc([N+](=O)[O-])cc1)C(Cl)Cl,Salmonella enterica,microbial growth,ATCC13311 TYPHIMURIUM,,MIC90,0.98 µg/mL
O=C(O)CN1C(=O)/C(=C/c2ccc(-c3ccc(N(c4ccccc4)c4ccccc4)cc3)c3ccccc23)NC1=S,Bacillus cereus,"microbial killing, broth dilution",ATCC10876,,MBC,> 1000 µg/mL
CN(C)[C@@H]1C(O)=C(C(N)=O)C(=O)[C@@]2(O)C(O)=C3C(=O)c4c(O)cccc4[C@@](C)(O)[C@H]3C[C@@H]12,Salmonella enterica,microbial growth,"F98, TYPHIMURIUM","20 h, pH 7",MIC,1 µg/mL
COc1cc([C@H]2OC[C@H]3[C@@H]2CO[C@@H]3c2cc(OC)c(O)c(OC)c2)cc(OC)c1O,Helicobacter pylori,"microbial growth, broth dilution",,31.25 µg/mL,inhibition,100%
CN[C@H](CC(C)C)C(=O)N[C@H]1C(=O)N[C@@H](CC(N)=O)C(=O)N[C@H]2C(=O)N[C@H]3C(=O)N[C@H](C(=O)N[C@H](C(=O)O)c4cc(O)cc(O)c4-c4cc3ccc4O)[C@H](O)c3ccc(c(Cl)c3)Oc3cc2cc(c3O[C@@H]2O[C@H](CO)[C@@H](O)[C@H](O)[C@H]2O[C@H]2C[C@](C)(N)[C@H](O)[C@H](C)O2)Oc2ccc(cc2Cl)[C@H]1O,Bacillus cereus,"microbial growth, broth dilution",ATCC10876,,MIC,0.98 µg/mL
O=C(N[C@H](CO)[C@H](O)c1ccc([N+](=O)[O-])cc1)C(Cl)Cl,Salmonella enterica,microbial growth,,"20 h, pH 5.5",MIC,2 µg/mL
O=C1NC(=S)N/C1=C\c1ccc(-c2ccc(N(c3ccccc3)c3ccccc3)cc2)c2ccccc12,Bacillus cereus,"microbial killing, broth dilution",ATCC10876,,MBC,> 1000 µg/mL
O=c1cc(-c2ccc(O)cc2)oc2cc(O)cc(O)c12,Helicobacter pylori,"microbial growth, broth dilution",,0.98 µg/mL,inhibition,82.6%
O=C(O)CN1C(=O)/C(=C/c2c3ccccc3c(-c3ccc(N(c4ccccc4)c4ccccc4)cc3)c3ccccc23)NC1=S,Bacillus cereus,"microbial killing, broth dilution",ATCC10876,,MBC,> 1000 µg/mL
CO/N=C(\C(=O)N[C@@H]1C(=O)N2C(C(=O)O)=C(CSC(=O)c3ccco3)CS[C@H]12)c1csc(N)n1,Salmonella enterica,microbial growth,TYPHIMURIUM,"20 h, pH 7.2",MIC,1 µg/mL
CO[C@H]1O[C@H](COC(c2ccccc2)(c2ccccc2)c2ccccc2)[C@@H](OC(=O)c2ccc(C(C)(C)C)cc2)[C@H](OC(=O)c2ccc(C(C)(C)C)cc2)[C@H]1OC(=O)c1ccc(C(C)(C)C)cc1,Bacillus cereus,"microbial killing, broth dilution",,,MBC,8 µg/mL
O=C1NC(=S)S/C1=C\c1c2ccccc2c(-c2ccc(N(c3ccccc3)c3ccccc3)cc2)c2ccccc12,Bacillus cereus,"microbial killing, broth dilution",ATCC10876,,MBC,> 1000 µg/mL
O=c1cc(-c2ccc(O)c(O)c2)oc2cc(O)cc(O)c12,Helicobacter pylori,"microbial growth, broth dilution",,0.98 µg/mL,inhibition,73.2%
O=C1NC(=S)N/C1=C\c1c2ccccc2c(-c2ccc(N(c3ccccc3)c3ccccc3)cc2)c2ccccc12,Bacillus cereus,"microbial killing, broth dilution",ATCC10876,,MBC,> 1000 µg/mL
CO/N=C(\C(=O)N[C@@H]1C(=O)N2C(C(=O)O)=C(CSc3nc(=O)c(=O)[nH]n3C)CS[C@H]12)c1csc(N)n1,Salmonella enterica,microbial growth,,"20 h, pH 7",MIC,0.0625 µg/mL
